Screening data: PubChem BioAssay, several laboratories
XBP1 UPR activ = adaptive UPR (XBP1) activation; CHO-XBP1 luciferase reporter, IRE1-XBP1 UPR activation, luminescence; percent of tunicamycin response, DMSO as zero; activation, % at 20 µM; hit rate 0.33% among 330,000;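 active = versus positive control, 20 µM dose yields 30% or more activation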;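 note: 100% = tunicamycin at 10 µg/mL and 0% = DMSO only wells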
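Assay system: IRE1-XBP1 luciferase reporter CHO line. Input: 1000 cells/well. Buffer or medium: F12 with 10% serum. Doses: 20 µM, 1% DMSO. Times: overnight seeding at 37 °C, 6 h compound treatment at 37 °C. Technique: Steady-Glo luciferase glow luminescence, 10 min after reagent addition.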
UPR CHOP act = apoptotic UPR (CHOP) activation. activation, % at 10 µM. CHO-CHOP luciferase reporter, luminescence; percent of tunicamycin response over DMSO baseline. hit rate 0.34% among 330,000. AID 449763;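 active = at 10 µM dose, activation of 40% or more, normalized to positive control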;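 note: 100% = tunicamycin at 10 µg/mL and 0% = DMSO alone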
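assay system = CHO CHOP reporter cells | amount = 500 CHO-CHOP cells per well | buffer or medium = F12 with 10% FBS | incubation = 16-18 h cell attachment, then 6 h compound exposure, 37 °C | detection = luminescence read with Steady-Glo | read-out = percent activation relative to tunicamycin control | controls = tunicamycin high control, DMSO low control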
MPTP block = inhibitors of mitochondrial permeability transition pore. isolated mouse mitochondria, Ca2+ swelling absorbance, 30 min. inhibition, % at 10 µM. hit rate 1.4% among 360,000. AID 602449;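 active = inhibition of 50% or more, scaled per plate between neutral and stimulator controls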;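 note: 0% = DMSO wells given calcium and 100% = 1 mM EGTA wells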
CHOP inhibitor = inhibitors of CHOP induction in ER stress response; CHO-K1 CHOP-promoter luciferase, tunicamycin-induced, 15-18 h; inhibition, % at 10 µM; hit rate 3.8% among 220,000; AID 2732;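 active = compounds that reduced the stress-induced luciferase reporter signal by more than about 70% of percent inhibition, limit read from the data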;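 note: 0% = tunicamycin plus vehicle and 100% = wells without tunicamycin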
GRIN3A LBD mod = modulators (binders) of human NR3A ligand-binding domain; hit rate 2.5% among 340,000; AID 1259313; Tm shift relative to glycine control, % at 25 µM; NR3A LBD differential scanning fluorimetry, Tm shift; 0% = protein alone, 100% = glycine-bound protein;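 active = melting temperature shift of at least 10% of the positive control shift, at one fixed dose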
aDG glyco up = increases alpha dystroglycan glycosylation; Pro5-aDG cells, alpha-DG glycosylation AlphaScreen (IIH6); 0% Pro5, 100% B10-LARGE cell signal; activation, % at 10 µM; hit rate 0.22% among 360,000;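 active = activation of at least 8% versus controls, or a plate z-score of at least 8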;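 note: Pro5 are CHO cells carrying HIG-tagged alpha-DG that lacks glycosylation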
CHOP UPR conf = confirmation of apoptotic unfolded protein response (CHOP) activators | shares compounds with UPR CHOP act | CHO-CHOP cells, CHOP-luciferase reporter luminescence; percent of tunicamycin response, DMSO as zero | activation, % at 10 µM | hit rate 64% among 1,000 | AID 463112; in the data active = activation above about 33%;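 note: 0% = DMSO wells and 100% = tunicamycin 10 µg/mL wells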
An asterisk follows results filed as active; · = not tested or not shown. An excerpt weighted towards active compounds, which were near 5.6% of everything screened.

SMILES	XBP1 UPR activ	UPR CHOP act	MPTP block	CHOP inhibitor	GRIN3A LBD mod	aDG glyco up	CHOP UPR conf
Cc1cc(C(=O)CCl)c(C)n1CCc1ccc(Cl)cc1	1.6	234.4*	0.7	-3.6	1.2	-0.6	206.8*
Cc1cc(C(=O)CCl)c(C)n1CCc1ccc(F)cc1	8.2	178.9*	0.0	-407.2	-0.6	0.1	195.1*
CCOc1ccc(CCN2C(=O)C(=O)N([C@@H](Cc3ccccc3)CN3CCC[C@H]3CN3C(=O)C(=O)NC[C@@H]3Cc3ccccc3)C[C@@H]2Cc2ccccc2)cc1	·	·	-4.2	·	·	-0.2	·
CCOC(=O)CC1(C)NC(C(=O)O)C(C)(C)S1 (stereo not given)	·	·	0.9	·	-0.2	-0.2	·
COc1cc(/C=C2\C(=N)N3N=C(S(C)(=O)=O)SC3=NC2=O)ccc1OCCOc1ccccc1C	·	·	1.8	·	7.4	-0.1	·
COC(=O)c1sc(-c2ccc(Cl)cc2)cc1NC(=O)c1ccccc1C(=O)O	-0.1	3.0	-2.5	68.0	3.0	-0.1	·
O=C(Nc1nc(-c2ccccn2)cs1)c1ccc(Cl)s1	10.6	90.2*	-0.2	·	19.2*	2.4	125.9*
COc1cccc(C(=O)Oc2c(CN3CCOCC3)cc(Cl)c3cccnc23)c1	19.3	80.4*	-4.0	-58.3	-0.4	-0.4	28.3
CC(C)NC(=O)c1ccc(-c2ccc(F)c(F)c2)c2ccoc12	·	·	0.4	·	·	0.7	·
O=C(COC(=O)c1ccccc1C(=O)c1ccc(Cl)c([N+](=O)[O-])c1)NC1CCCCCC1	-4.4	85.4*	10.7	93.1*	-11.2	0.2	35.6*
CC1=NN(c2cccc(C(=O)O)c2)C(=O)/C1=C\C=C/c1ccccc1	-3.3	94.9*	1.1	93.4*	11.7*	-0.2	129.6*
CCOC(=O)c1sc(Nc2ccccc2Cl)nc1C	9.4	6.3	2.7	13.8	3.0	0.3	·
CCn1c(O)c(C2=c3ccccc3=NC2=O)c2cc(Br)ccc21	-7.1	110.8*	·	22.9	2.4	·	83.3*
COc1ccc(NC(=O)c2cc3c([nH]c4ccccc43)c(C)n2)cc1	7.2	2.6	1.5	-9.1	6.9	0.0	·
O=C(Nc1nncs1)c1cc2c(s1)CCC2	-1.0	4.2	-2.3	6.2	2.5	-0.4	·
Oc1ccc(CN2CCc3ccccc3C2)c2cccnc12	12.3	103.5*	-0.5	56.2	-2.7	-0.3	102.1*
C[C@@H]1CN([C@H](C)CO)C(=O)c2cc(NC(=O)Nc3ccc(C(F)(F)F)cc3)ccc2O[C@H]1CN(C)Cc1ccc(Cl)c(Cl)c1	18.9	183.8*	-0.7	·	31.8*	0.0	60.4*
CCOC(=O)c1c(NC(=O)C2=C(C)NC(=S)NC2c2ccc(F)cc2)sc(C)c1C (stereo not given)	0.8	0.3	-1.9	58.8	-2.6	0.6	·
O=C(OCc1ccccc1F)c1cnc(Cl)c(Cl)c1	3.5	3.3	-1.1	·	-2.0	0.2	·
Cc1ccccc1NC(=S)NCc1cccn1C	0.3	-0.7	2.0	-8.7	-2.4	0.4	·
Oc1ccc(/C=N/N2CCN(C3c4ccccc4-c4ccccc43)CC2)cc1O	11.9	101.8*	7.8	91.3*	2.8	-0.1	52.7*
Cc1nccn1-c1c([N+](=O)[O-])c(=O)n(C)c2ccccc12	-3.2	-2.0	0.7	5.9	-0.5	0.0	·
Cc1cc(SCC(=O)N/N=C/c2ccc(O)c(O)c2)c(C)cc1Br	22.6	57.4*	6.7	-2.0	-5.6	0.1	19.8
O=C(Oc1c(CN2CCOCC2)cc(Cl)c2cccnc12)c1ccc(F)cc1	19.9	40.3*	-5.7	40.7	-2.5	-0.5	40.4*
COc1ccc(Nc2nc(-c3ccncc3)nc3ccccc23)cc1	5.8	6.0	0.2	·	-2.0	-0.2	·
SMILES	XBP1 UPR activ	UPR CHOP act	MPTP block	CHOP inhibitor	GRIN3A LBD mod	aDG glyco up	CHOP UPR conf
O=C1c2ccccc2C(=O)N1c1cccc(-c2csc(Nc3ccc4c(c3)OCO4)n2)c1	·	·	·	8.6	·	·	·
O=C(COC(=O)CC1CCCC1)Nc1ccc(Cl)cc1	2.5	-0.2	-2.9	·	·	0.0	·
COC(=O)c1ccc(CN(c2ccccn2)S(=O)(=O)c2ccccc2)cc1	·	·	3.1	-9.1	0.7	0.5	·
Cc1cccc(Nc2nc(-c3ccccn3)cs2)n1	25.8	82.6*	1.5	-63.7	-2.5	3.9	35.0*
O=C(COC(=O)c1ccc(CSc2ccc(Cl)cc2)cc1)Nc1ccccc1	1.3	1.5	-0.4	26.0	-3.0	-0.1	·
CC(C)N(C(C)C)S(=O)(=O)c1ccc(N2CCc3ccccc3C2)nc1	28.7	64.5*	-2.1	·	-0.9	0.0	2.5
O=C(Nc1ccc(Cl)cc1)/C(=C/c1cccc(O)c1)c1nc2ccccc2s1	12.8	114.1*	5.4	106.7*	26.4*	-0.5	62.2*
CCOC(=O)c1cnc(-n2nc(C)cc2C)nc1NC1CCCC1	18.9	64.3*	8.4	27.1	-4.1	2.1	20.3
O=c1c2oc3nc4c(cc3c2ncn1CCCc1ccccc1)CCCC4	3.4	1.3	3.3	4.0	2.3	0.7	·
CC(C)CN1C(=O)C(=O)N(CC(=O)c2ccc3c(c2)CCCC3)C1=O	2.4	0.7	-1.6	·	0.4	-0.1	·
Cc1cc(C)cc(-n2nnc(C(=O)NCc3ccccc3)c2N)c1	-0.8	3.0	-0.2	-1.1	1.2	0.2	·
Cc1cc(C(=O)Cn2ncc(Cl)c(Cl)c2=O)c(C)n1CC(F)(F)F	1.6	96.0*	0.1	37.6	1.6	-0.4	62.0*
C/C(=N\NC(=O)c1ccccc1OCc1ccc(F)cc1)c1ccccn1	17.6	109.3*	-0.4	·	2.5	-0.4	99.2*
CC(NC(=O)/C(=C/c1ccc2c(c1)OCO2)NC(=O)c1cccc([N+](=O)[O-])c1)C(=O)O (stereo not given)	2.4	-0.9	0.2	13.7	-1.5	0.2	·
CCC(C(=O)OCC(=O)NC(=O)c1ccccc1OC)c1ccccc1 (stereo not given)	2.2	1.7	-1.2	·	·	-0.2	·
O=C(NCc1cccnc1)/C(=C/c1ccc(-c2ccc(Cl)cc2)o1)S(=O)(=O)c1ccccc1	-5.3	136.2*	-1.8	103.6*	-10.7	-0.1	90.8*
Fc1cccc(-c2n[nH]c(=S)n2-c2ccccc2)c1	-1.8	2.3	-0.2	·	0.1	-0.1	·
OCC[C@@H]1C[C@H](O)[C@@H](O)[C@@]2(OCCc3ccccc32)O1	0.1	-0.4	-0.8	·	-3.4	-0.3	·
Cc1ccc(Nc2nc(-c3ccc(O)c(O)c3)cs2)nc1	8.8	215.9*	·	10.0	42.6*	·	164.1*
